An excerpt weighted towards active compounds, which were near 2.9% of everything screened.
T cruzi inh = blocks replication of Trypanosoma cruzi | inhibition, % (concentration not given with the values) | 300,000 compounds, 1.4% hits | AID 1885 | T. cruzi beta-gal in NIH3T3, luminescence, 90 h;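 active = mean inhibition across valid replicates above about 55%, limit read from the data; inconclusive = mean below that limit but half or more replicates reach it; inactive = mean below it, under half of replicates reach it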;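 also: signal also drops with host cell toxicity which is not excluded here; higher percent means less beta-gal luminescence so fewer parasites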
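Assay system: NIH/3T3 host cells with β-galactosidase reporter T. cruzi; input: 5,000 host fibroblasts per well; compound: single 50 nL compound addition per well in DMSO; timing: ≥90 h infection period, 3 h prior cell attachment; measured by: GalScreen β-gal luminescence, detergent lysis, 60 min; evaluation: percent inhibition of parasite-derived β-gal signal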
TAG inh = reduces triacylglycerol accumulation in H9c2 cells | Nile Red lipid (TAG) fluorescence; cells loaded with 200 µM oleic acid | inhibition, % at 12.5 µM | 230,000 compounds, 0.66% hits | AID 651582;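 active = pattern-corrected inhibition of lipid staining of at least 50% with the nuclear-stain viability signal not falling by more than 50%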
MIN6 prolif = induces beta-cell replication in MIN6 cells. MIN6 cells proliferation, ATPlite luminescence, 48 h; cells starved in 0.2% serum; 100% = growth in 10% serum. proliferation, % at 10 µM. 330,000 compounds, 0.29% hits. AID 2380;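 active = compounds whose signal lies at least 3.5 SD above the mean of all wells on their plate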
PG9 binder = PG9 antibody binding by small molecule. TR-FRET gp120-PG9 antibody binding. inhibition, % at 6.7 µM. 360,000 compounds, 0.43% hits. AID 624416; in the data active = inhibition above about 8.5%
Rev-erbA mod = modulates human Rev-erb alpha binding to DNA; P20393; Rev-erbα–FITC-DNA binding, fluorescence polarization, 90 min; activity, % at 10 µM; 370,000 compounds, 0.79% hits;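 active = activity above about 14%, limit read from the data; passing the limit was not always enough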
Target sequence (P20393 whole entry, looked up): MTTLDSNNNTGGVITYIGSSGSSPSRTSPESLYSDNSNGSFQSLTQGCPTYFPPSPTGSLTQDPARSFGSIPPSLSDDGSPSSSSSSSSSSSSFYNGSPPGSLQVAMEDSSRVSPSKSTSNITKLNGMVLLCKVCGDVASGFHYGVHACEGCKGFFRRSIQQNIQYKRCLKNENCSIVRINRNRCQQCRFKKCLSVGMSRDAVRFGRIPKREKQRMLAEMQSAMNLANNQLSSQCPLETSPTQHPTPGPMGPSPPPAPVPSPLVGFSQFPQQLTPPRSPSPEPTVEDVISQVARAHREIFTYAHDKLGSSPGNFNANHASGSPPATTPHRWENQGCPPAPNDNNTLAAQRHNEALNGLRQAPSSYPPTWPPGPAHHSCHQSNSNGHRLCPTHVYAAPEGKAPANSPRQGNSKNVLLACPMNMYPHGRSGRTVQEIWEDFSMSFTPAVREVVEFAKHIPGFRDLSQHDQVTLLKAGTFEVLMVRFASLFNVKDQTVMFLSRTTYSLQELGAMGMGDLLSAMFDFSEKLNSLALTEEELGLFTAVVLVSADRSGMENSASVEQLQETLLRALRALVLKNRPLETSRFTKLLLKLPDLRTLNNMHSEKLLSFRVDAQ
iPSC survival up = increases survival of single human iPS cells; hiPSC single-cell survival, ATPlite luminescence; 100% = ROCK inhibitor wells, 0% = DMSO; survival enhancement, % at 20 µM; 360,000 compounds, 0.044% hits; AID 602274; in the data active = survival enhancement above about 18%;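 also: cells exposed to compounds for 16 hours before the ATP read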
Of the large screens only hits and unclear results are named; the others gave an inactive call.

COCCCn1c(SCc2cccc(C(F)(F)F)c2)nc2cc(OC)c(OC)cc2c1=N	T cruzi inh 57.7
O=C(OCCN1C(=O)c2ccccc2C1=O)c1ccc(S(=O)(=O)N2CCCCCC2)cc1	none
CCN1CCN(c2cc(C)c3cc(NC(=S)N4CCCC4)ccc3n2)CC1	none
O=C(Nc1cc(S(=O)(=O)N2CCOCC2)ccc1-n1cncn1)c1ccc(Cl)cc1	T cruzi inh 63.1
COc1ccc(-c2nnc3ccc(SCC(=O)N4CCCC4)nn23)cc1	none
CC(=O)c1ccc(NC(=O)c2cn(-c3ccccc3)nc2-c2ccncc2)cc1	none
Cc1nc(NC(=O)c2ccccc2)sc1-c1csc(NCCc2ccccc2)n1	T cruzi inh 68.6 (no result: TAG inh)
CNc1nc(Cl)nc(NC(C)(C)C)n1	iPSC survival up 17
Cc1cc(-c2nnc(SCC(=O)Nc3nc(-c4ccc(Cl)cc4)cs3)o2)no1	none
Cc1cc(C(=O)Nc2ccccc2N2CCCCC2)no1	none
COc1ccc(S(=O)(=O)NCC(c2cccnc2)N2CCN(Cc3ccccc3)CC2)cc1 (centres undefined)	T cruzi inh 55
COc1cccc(OCc2nnc(SCc3cc(=O)[nH]c4ccccc34)o2)c1	none (no result: TAG inh)
Clc1ccccc1OCCCCn1ccnc1	T cruzi inh 63 (no result: TAG inh)
O=S(=O)(Nc1ccccc1Cl)c1ccc(F)cc1	none (no result: TAG inh)
Cc1cccc(Nc2nc3ccccc3n3nnnc23)c1	none (no result: TAG inh)
Cc1ccc(C(C(=O)NC2CCCCC2)N(C(=O)Cc2c[nH]c3ccccc23)c2ccccc2)o1 (centres undefined)	T cruzi inh 56 (no result: TAG inh)
CCc1ccc2oc(=O)cc(CN3CCN(Cc4ccccc4)CC3)c2c1	T cruzi inh 61.4 (no result: TAG inh)
Cc1ccc2nc3c(c(Nc4ccc(O)cc4)c2c1)CCC3	T cruzi inh 62 (no result: TAG inh)
C/C(CC1CC2=C(CC1(C)C)C(C)(C)CCC2)=N\NC(N)=S (centres undefined)	T cruzi inh 55.7 (no result: TAG inh)
CC(C)N(Cc1ccccc1)C(=S)NCCN1CCOCC1	none (no result: TAG inh)
COc1cc(OC)c(NC(=O)c2sc3ncn(CC(=O)N4CCN(c5ccccn5)CC4)c(=O)c3c2C)cc1Cl	none (no result: TAG inh)
COc1cc2sc3ccc(-c4ccc(N(C)C)nc4)cc3c(=O)c2cc1OC	none (no result: TAG inh, iPSC survival up)
COc1ccc(C)cc1NC(=O)c1cnc2n(c1=O)CCS2	none (no result: TAG inh)
CC(=O)N1N=C(c2ccc(Cl)cc2)CC1c1ccco1 (centres undefined)	none
CC(C)[C@@H]1CC[C@@H](C)C[C@H]1OC(=O)C[n+]1cc(-c2ccc(Cl)cc2)n2c1CCCCC2	TAG inh 80.1
CCCNC(=O)COC(=O)c1ccccc1C(=O)c1ccc(Cl)c([N+](=O)[O-])c1	iPSC survival up 20
O=C(NCCc1ccc2c(c1)OCO2)c1cc(-c2ccccc2)c(N2CCOCC2)s1	none (no result: T cruzi inh, TAG inh, MIN6 prolif, PG9 binder, iPSC survival up)
Clc1ccc(SCCOCCN2CCc3ccccc3C2)cc1	T cruzi inh 66
COC(=O)c1ccc(C(C(=O)NC2CCCCC2)N(Cc2ccc(F)cc2)C(=O)Cc2cccs2)cc1 (centres undefined)	none (no result: TAG inh)
CS(=O)(=O)N(CC(=O)Nc1ccccc1-c1ccccc1)c1ccc(F)cc1	none
COc1ccc2[nH]c3c(=O)n(/N=C/[C@H]4C(C)C=C(C)CC4C)c(=O)[nH]c3c2c1 (some centres undefined)	none (no result: TAG inh)
CCCCN(CC)CCNC(=S)Nc1ccc2nc(N3CCN(C)CC3)cc(C)c2c1	T cruzi inh 64 (no result: TAG inh)
CCN1CCN(c2ccc(NC(=O)c3ccc([N+](=O)[O-])o3)cc2Cl)CC1	T cruzi inh 91 (no result: MIN6 prolif)
O=C(Cn1c(-c2ccccc2)c[n+]2ccsc12)c1ccccc1	T cruzi inh 69
CCOc1ccc(C(=O)OC(C)CN2CCCCC2)cc1 (centres undefined)	none (no result: TAG inh)
CCOC(=O)c1sc(=NC(=O)c2ccc(Cl)s2)n(C)c1C	none
COCc1ccc(CN2CCCC(CCC(=O)NCc3cccc(OC)c3)C2)o1 (centres undefined)	T cruzi inh 59
Oc1cc(-c2cccnc2)cc2cccnc12	TAG inh 56.3 (no result: T cruzi inh)
COc1ccc(S(=O)(=O)N2CCCCC2)cc1NC(=O)c1ccco1	none
CCOC(=O)Cc1csc(NC(=O)CSc2nc(-c3ccccc3)c(C#N)c(=O)[nH]2)n1	none
CCOC(=O)c1c2c(n(-c3ccc(OC)cc3)c1C)C(=O)C(=O)c1ccccc1-2	TAG inh 71 (no result: T cruzi inh, MIN6 prolif, PG9 binder, Rev-erbA mod)
CC1N(C)c2cc(NC(=O)c3cccs3)c(P(=O)(Nc3ccc([N+](=O)[O-])cc3)N3CCOCC3)cc2C1(C)C (centres undefined)	T cruzi inh 64
O=C(NCc1ccccc1)C1CCN(c2nc(-c3ccccc3)nc3c2CCC3)CC1	none
Cc1cccc(NC(=O)c2ccc([N+](=O)[O-])o2)n1	none (no result: Rev-erbA mod)
O=C(CSc1nc2ccccc2o1)Nc1ccc(Cl)cc1	none (no result: TAG inh)
CCC(C)(C)c1nnc(NC(=O)CCC2CCCCC2)s1	none
COc1ccc(/C=C/CN2CCCC(CCC(=O)NCc3ccc(F)c(F)c3)C2)cc1 (centres undefined)	T cruzi inh 68 (no result: TAG inh)
Clc1cccc(-c2cc3nc4c(c(N5CCN(c6cnccn6)CC5)n3n2)CCCC4)c1	TAG inh 62 (no result: T cruzi inh)
Fc1cccc(C2CC(c3cccc(Br)c3)Nc3nnnn32)c1 (centres undefined)	none (no result: TAG inh)
COc1cc2nc(Nc3ccc(C)c(C)c3)nc(N)c2cc1OC	T cruzi inh 56 (no result: TAG inh)
CN1CCN(c2ccc(S(=O)(=O)N3CCCCC3)cc2NC(=O)c2ccc(C#N)cc2)CC1	T cruzi inh 55.7 (no result: TAG inh)
CCOc1ccccc1N(C)C(=O)c1cc2c(=O)n(CC)c3ccccc3c2s1	T cruzi inh 62
Nc1n[nH]c(N)c1N=Nc1ccc2c(c1)OCO2	T cruzi inh 74
CC1CN(CC(=O)c2c(N)n(Cc3ccccc3)c(=O)n(C)c2=O)CC(C)O1 (centres undefined)	none (no result: TAG inh)
COc1ccc(-c2c(C#Cc3ccsc3)c3cc(-c4ccc5[nH]ccc5c4)ccc3n2C)cc1	none (no result: T cruzi inh, TAG inh)
COc1ccc(NC(=O)CSc2nncc3ccccc23)cc1	none
O=C(COC(=O)c1cncc(Br)c1)Nc1ccc2c(c1)OCO2	none
COc1ccc(-c2nc(-c3ccc(Br)o3)no2)cc1OC	none
COc1ccc(CN2CCNC(=O)C2CC(=O)N(Cc2nccn2C)C(C)C)c(OC)c1 (centres undefined)	none
CO/N=C(/CS(=O)c1ccc(Br)cc1)c1ccc(OC)cc1 (centres undefined)	none (no result: T cruzi inh)
Cc1occc1-c1nnc(-c2cc([N+](=O)[O-])cc([N+](=O)[O-])c2)o1	T cruzi inh 66 (no result: TAG inh)
O=C(NNC(=O)c1ccccc1-n1cccc1)c1ccc(Cl)c(Cl)c1	none
Cc1ccc(S(=O)(=O)N(C)c2ccc(OCC(=O)Nc3nc4ccccc4s3)cc2)cc1	none (no result: TAG inh)
Cc1cnccc1CN(C)Cc1cn(C)nc1-c1ccc(Oc2ccccc2)cc1	T cruzi inh 70 (no result: TAG inh)
COc1ccc(NC(=O)c2ccc([N+](=O)[O-])cc2[N+](=O)[O-])c(OC)c1	T cruzi inh 61.2
CCOc1cc(CNc2ccc(Br)cc2)cc(Br)c1OCC(=O)NC(C)(C)C	T cruzi inh 66 (no result: TAG inh, Rev-erbA mod)

Compound activity as filed in PubChem.
